As a reminder, the IC50 is the concentration that gives 50% inhibition. A low value points to inhibition by little substance. The Ki is a dissociation constant, usually derived from enzyme kinetics or from competition with a known ligand. Low readings indicate higher affinity, high ones lower affinity.

The text below walks through data of article PMC4822987 (Acta crystallographica. Section F, Structural biology …, 2016).

Experiment [1] has as its system human arginase II. Conditions: relative to ABH, ref Golebiowski et al., 2013; cited from earlier work.
Experiment [2] deals with Leishmania mexicana arginase (LmARG) (Leishmania mexicana, UniProt Q6TUJ5). The experiment is described as follows: Inhibitory activity assay, colorimetric arginase activity. It is filed as biochemical. The method, boiled down:
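Recombinant LmARG (1 µM) started the reaction in 50 mM EPPS pH 8.0 with 100 µM MnCl2 and 30 mM L-arginine at 21°C. After 20 min it was stopped with H2SO4/H3PO4 acid plus α-isonitrosopropiophenone dye, then heated at 90°C for 1 h. Urea was read at 550 nm. Ki came from IC50 via Cheng–Prusoff, with Km from 0.5–150 mM arginine.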

The subject of experiment [3] is human arginase I. Conditions: relative to ABH, ref Van Zandt et al., 2013; cited from earlier work.
Experiment [4] relates to S. mansoni arginase. Conditions: relative to ABH, ref Hai et al., 2014; cited from earlier work.

With `N[C@@](CCCCB(O)O)(C(=O)O)C1CCN(Cc2ccc(Cl)c(Cl)c2)CC1` (racemic) [ABHDP, (R)-2-amino-6-borono-2-[1-(3,4-dichlorobenzyl)piperidin-4-yl]hexanoic acid], the “improved inhibitory potency in comparison with parent inhibitor ABH” value in experiment [1] is on record as 7.4 fold. Also, in experiment [2], the IC50 amounted to 1700 ± 400 nM and affinity was put at a Ki of 1100 ± 300 nM. The “improved inhibitory potency (IC50) in comparison with parent inhibitor ABH” value in experiment [3] is recorded as 7.4 fold. For the same compound, the “improved affinity in comparison with parent inhibitor ABH” value in experiment [4] is on record as 2.4 fold.
In the case of `N[C@@H](CCCCB(O)O)C(=O)O` [ABH, 2-(S)-amino-6-boronohexanoic acid, reference compound], in experiment [2], the IC50 amounted to 1300 ± 200 nM and the Ki is 900 ± 100 nM.
For the compound `N[C@](CCCCB(O)O)(CCN1CCCCC1)C(=O)O` [ABHPE, (R)-2-amino-6-borono-2-[2-(piperidin-1-yl)ethyl]hexanoic acid], the “improved inhibitory potency in comparison with parent inhibitor ABH” value in experiment [1] was 3.8 fold. In addition, in experiment [2], the IC50 was 2100 ± 300 nM and the Ki was 1400 ± 200 nM. Further, in experiment [3], the “improved inhibitory potency (IC50) in comparison with parent inhibitor ABH” value is on record as 6.5 fold. The “improved affinity in comparison with parent inhibitor ABH” value in experiment [4] is given as 5.0 fold.
